According to ChEMBL document CHEMBL1136250, “N1-benzenesulfonylgramine and N1-benzenesulfonylskatole: novel 5-HT6 receptor ligand templates” (Bioorg Med Chem Lett, 2003):

Tested on: not listed separately
Test: pA2 value was determined
Details: not given

**Q.** For `Cc1cn(S(=O)(=O)c2ccc(N)cc2)c2ccccc12`, which pA2 is on record?
**A.** The pA2 was 7.

Tested on: HEK293
Test: Inhibition of 5-HT stimulated cAMP production in HEK-5-HT6 cells
Type: functional, cell-based
Details: Homo sapiens
Outline: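 HEK cells expressing 5-HT6 receptors; the compound was tested alone for agonist-induced cAMP production, and against 5-HT-stimulated cAMP production. IC50 was calculated for inhibition of the 5-HT-stimulated cAMP response.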

**Q.** Which IC50 does the source give for `Cc1cn(S(=O)(=O)c2ccc(N)cc2)c2ccccc12` here?
**A.** The IC50 was 320 nM.

**Q.** For `CN(C)Cc1cn(S(=O)(=O)c2ccccc2)c2ccccc12`, which IC50 is on record?
**A.** Its IC50 is 880 nM.

Molecular target: 5-hydroxytryptamine receptor 6 (Homo sapiens, UniProt P50406)
Test: Binding affinity towards human 5-hydroxytryptamine 6 receptor
Details: not given
Outline: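 Competition binding with [3H]LSD (1 nM final), 90 min at room temperature in 50 mM Tris–Cl, 10 mM MgCl2, 0.1 mM EDTA, pH 7.40; clozapine defines non-specific binding. Test agent 1–10,000 nM; Ki by LIGAND fitting, triplicate determinations.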

Sequence of 5-hydroxytryptamine receptor 6 (P50406 whole entry): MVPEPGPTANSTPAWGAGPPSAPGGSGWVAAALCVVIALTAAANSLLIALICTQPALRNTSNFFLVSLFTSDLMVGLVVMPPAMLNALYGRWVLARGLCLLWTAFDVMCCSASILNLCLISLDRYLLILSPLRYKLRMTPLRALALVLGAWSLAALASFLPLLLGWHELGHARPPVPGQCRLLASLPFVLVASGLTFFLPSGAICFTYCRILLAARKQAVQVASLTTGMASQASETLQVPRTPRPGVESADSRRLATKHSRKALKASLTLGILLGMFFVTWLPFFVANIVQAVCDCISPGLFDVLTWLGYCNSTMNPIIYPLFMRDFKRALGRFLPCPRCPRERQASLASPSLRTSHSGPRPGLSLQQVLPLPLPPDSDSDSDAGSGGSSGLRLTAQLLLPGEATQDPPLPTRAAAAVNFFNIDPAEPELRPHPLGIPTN

**Q.** For `CNCCc1cn(S(=O)(=O)c2ccccc2)c2ccc(OC)cc12`, which Ki is on record?
**A.** The Ki was 23 nM.

**Q.** For `CN(C)CCc1cn(S(=O)(=O)c2ccccc2)c2ccc(O)cc12`, which Ki is on record?
**A.** The Ki was 28 nM.

**Q.** With `COc1ccc2c(c1)c(CCN(C)Cc1ccccc1)cn2S(=O)(=O)c1ccccc1` as the compound, how does the Ki read?
**A.** The Ki was 43 nM.

**Q.** With `CCN(CC)CCc1cn(S(=O)(=O)c2ccc(N)cc2)c2ccccc12` as the compound, how does the Ki read?
**A.** The Ki was 0.6 nM.

**Q.** For `COc1ccc2c(c1)c(CCN(C)Cc1ccccc1)cn2S(=O)(=O)c1ccc(N)cc1`, which Ki is on record?
**A.** The Ki was 3 nM.

**Q.** With `CCN(CC)CCc1cn(S(=O)(=O)c2ccc(NC(C)=O)cc2)c2ccccc12` as the compound, how does the Ki read?
**A.** The Ki was 90 nM.

**Q.** With `CC(=O)Nc1ccc(S(=O)(=O)n2cc(CCN(C)C)c3ccccc32)cc1` as the compound, how does the Ki read?
**A.** The Ki was 27 nM.

**Q.** With `CCN(CC)CCc1cn(S(=O)(=O)c2ccc(NC(C)=O)cc2)c2ccc(OC)cc12` as the compound, how does the Ki read?
**A.** Its Ki is 230 nM.

**Q.** For `CCN(CC)CCc1cn(S(=O)(=O)c2ccc(N)cc2)c2ccc(OC)cc12`, which Ki is on record?
**A.** Its Ki is 0.6 nM.

**Q.** Which Ki does the source give for `CCN(CC)CCc1cn(S(=O)(=O)c2ccccc2)c2ccc(OC)cc12` here?
**A.** Its Ki is 6.2 nM.

**Q.** Which Ki does the source give for `COc1ccc2c(c1)c(CCN(C)C)cn2S(=O)(=O)c1ccc(NC(C)=O)cc1` here?
**A.** Its Ki is 34 nM.
